Laboratory results published in ChEMBL document CHEMBL2390928.
pEC50, pIC50: −log10 of the molar value. Active and inactive are the calls of the source. No cut-off for these calls is given here.

Key:
SK-OV-3 [1] = assay: Cytotoxicity against human SKOV3 cells assessed as growth inhibition after 48 hrs by SRB assay; assay type: functional, cell-based; conditions: SK-OV-3, 48 h
[2] = Ratio of EC50 for induction of microtubule depolymerization in rat A10 cells to IC50 for human MDA-MB-435 cells
Method in brief: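 This ratio divides the A-10 EC50 by the MDA-MB-435 melanoma IC50. […] The IC50 is from the sulforhodamine B proliferation assay, 3–5 independent experiments.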

Bos taurus = species: Bos taurus; assay: Displacement of [3H]-colchicine from bovine brain tubulin at 5 uM after 10 mins relative to control
Method in brief: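 Electrophoretically homogeneous bovine brain tubulin, 1.0 µM, incubated 10 min at 37 °C with 5.0 µM [3H]colchicine and 5.0 µM inhibitor; colchicine binding inhibition expressed as percent ± SD.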

[3] = Inhibition of bovine brain tubulin assembly after 20 mins by spectrophotometric analysis; parameters: species or system Bos taurus
Method in brief: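 Electrophoretically homogeneous bovine brain tubulin is used at 10 µM (1.0 mg/mL) with varying inhibitor concentrations. After 15 min preincubation at 30 °C, 0.4 mM GTP is added.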

[4] = Induction of interphase microtubule depolymerization in rat A10 cells after 18 to 24 hrs by indirect immunofluorescence assay; assay type: cell-based
Method in brief: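 Rat aortic smooth muscle A-10 cells are treated for 18 h, fixed in cold methanol, and stained for microtubules with a β-tubulin antibody by indirect immunofluorescence. […] It is computed per experiment over a wide concentration range, from at least 3 independent experiments, and reported as mean ± SD.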

MDA-MB-435 [5] = assay: Cytotoxicity against human MDA-MB-435 cells assessed as growth inhibition after 48 hrs by SRB assay; assay type: functional, cell-based; conditions: MDA-MB-435, 48 h
HeLa [6] = assay: Resistance ratio of IC50 for human HeLa cells expressing beta-3 tubulin to IC50 for human HeLa cells; assay type: functional
Method in brief: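 HeLa WT βIII cells are HeLa cells transfected with the βIII-tubulin gene. IC50 in this line and in parental HeLa is taken from the sulforhodamine B assay (3–5 independent experiments). Rr is the βIII-line IC50 divided by the parental HeLa IC50.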

HeLa [7] = assay: Cytotoxicity against human HeLa cells assessed as growth inhibition after 48 hrs by SRB assay; assay type: functional, cell-based
SK-OV-3 [8] = assay: Resistance ratio of IC50 for human SKOV3 cells expressing MDR1 to IC50 for human SKOV3 cells; assay type: functional
Method in brief: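 Relative resistance (Rr) is the IC50 in Pgp-expressing SK-OV-3 MDR-1-6/6 cells divided by the IC50 in parental SK-OV-3 cells.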

SF-268 = assay: Growth inhibition of human SF268 cells; assay type: functional
HOP-62 = assay: Growth inhibition of human HOP62 cells; assay type: functional
TK-10 = assay: Growth inhibition of human TK10 cells; assay type: functional
CCRF-CEM = assay: Growth inhibition of human CCRF-CEM cells; assay type: functional
OVCAR-5 = assay: Growth inhibition of human OVCAR5 cells; assay type: functional
RPMI-8226 = assay: Growth inhibition of human RPMI8226 cells; assay type: functional
U-251 = assay: Growth inhibition of human U251 cells; assay type: functional
K562 = assay: Growth inhibition of human K562 cells; assay type: functional
NCI-H226 = assay: Growth inhibition of human NCI-H226 cells; assay type: functional
OVCAR-4 = assay: Growth inhibition of human OVCAR4 cells; assay type: functional
SK-MEL-28 = assay: Growth inhibition of human SK-MEL-28 cells; assay type: functional
SK-OV-3 [9] = assay: Growth inhibition of human SKOV3 cells; assay type: functional
[10] = Growth inhibition of human NCI-ADR-RES cells; assay type: functional
Malme-3M = assay: Growth inhibition of human MALME-3M cells; assay type: functional
NCI-H23 = assay: Growth inhibition of human NCI-H23 cells; assay type: functional
MDA-MB-435 [11] = assay: Cell cycle arrest in human MDA-MB-435 cells assessed as increase in accumulation at G2/M phase at 44.1 to 73.5 nM after 18 hrs by FACS flow cytometric analysis; assay type: functional, cell-based
Method in brief: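 Cells harvested, stained with Krishan's reagent (propidium iodide), analysed by flow cytometry; propidium iodide intensity plotted against event count to give cell cycle distribution.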

HL-60(TB) = assay: Growth inhibition of human HL-60(TB) cells; assay type: functional
UACC-62 = assay: Growth inhibition of human UACC62 cells; assay type: functional
MDA-MB-435 [12] = assay: Growth inhibition of human MDA-MB-435 cells; assay type: functional
SN12C = assay: Growth inhibition of human SN12C cells; assay type: functional
PC-3 = assay: Growth inhibition of human PC3 cells; assay type: functional
NCI-H322M = assay: Growth inhibition of human NCI-H322M cells; assay type: functional
SK-MEL-5 = assay: Growth inhibition of human SK-MEL-5 cells; assay type: functional
A549 = assay: Growth inhibition of human A549 cells; assay type: functional
COLO 205 = assay: Growth inhibition of human COLO205 cells; assay type: functional
A498 = assay: Growth inhibition of human A498 cells; assay type: functional
MOLT-4 = assay: Growth inhibition of human MOLT4 cells; assay type: functional
OVCAR-3 = assay: Growth inhibition of human OVCAR3 cells; assay type: functional
HCT-116 = assay: Growth inhibition of human HCT116 cells; assay type: functional
HT-29 = assay: Growth inhibition of human HT-29 cells; assay type: functional
SW-620 = assay: Growth inhibition of human SW620 cells; assay type: functional
[13] = Growth inhibition of human HCC2998 cells; assay type: functional; conditions: HCC 2998
SR = assay: Growth inhibition of human SR cells; assay type: functional
MCF7 = assay: Growth inhibition of human MCF7 cells; assay type: functional
LOX IMVI = assay: Growth inhibition of human LOXIMVI cells; assay type: functional
MDA-MB-468 = assay: Growth inhibition of human MDA-MB-468 cells; assay type: functional
OVCAR-8 = assay: Growth inhibition of human OVCAR8 cells; assay type: functional
RXF 393 = assay: Growth inhibition of human RXF393 cells; assay type: functional
SF-539 = assay: Growth inhibition of human SF539 cells; assay type: functional
Hs-578T = assay: Growth inhibition of human Hs578T cells; assay type: functional
DU-145 = assay: Growth inhibition of human DU145 cells; assay type: functional
M14 = assay: Growth inhibition of human M14 cells; assay type: functional
SF-295 = assay: Growth inhibition of human SF295 cells; assay type: functional
SNB-19 = assay: Growth inhibition of human SNB19 cells; assay type: functional
NCI-H522 = assay: Growth inhibition of human NCI-H522 cells; assay type: functional
786-0 = assay: Growth inhibition of human 786-0 cells; assay type: functional
HCT-15 = assay: Growth inhibition of human HCT15 cells; assay type: functional
[14] = Growth inhibition of human EKVX cells; assay type: functional
SNB-75 = assay: Growth inhibition of human SNB75 cells; assay type: functional
BT-549 = assay: Growth inhibition of human BT549 cells; assay type: functional
ACHN = assay: Growth inhibition of human ACHN cells; assay type: functional
SK-MEL-2 = assay: Growth inhibition of human SK-MEL-2 cells; assay type: functional
KM12 = assay: Growth inhibition of human KM12 cells; assay type: functional
NCI-H460 = assay: Growth inhibition of human NCI-H460 cells; assay type: functional
UO-31 = assay: Growth inhibition of human UO31 cells; assay type: functional
MDA-MB-231 = assay: Growth inhibition of human MDA-MB-231 cells; assay type: functional
HOP-92 = assay: Growth inhibition of human HOP92 cells; assay type: functional

Compound: CC(=O)O[C@H]1C(=O)[C@@]2(C)[C@H]([C@H](OC(=O)c3ccccc3)[C@]3(O)C[C@H](OC(=O)[C@H](O)[C@@H](NC(=O)c4ccccc4)c4ccccc4)C(C)=C1C3(C)C)[C@]1(OC(C)=O)CO[C@@H]1C[C@@H]2O [PACLITAXEL]
- pIC50 (SK-OV-3 [1]): 8.36

Compound: CCN(c1ccc(OC)cc1)c1nc(N)nc2[nH]c3ccccc3c12
- Ratio [2]: 8.4
- inhibition (Bos taurus): 76%
- pIC50 [3]: 5.77
- pEC50 [4]: 6.70
- pIC50 (MDA-MB-435 [5]): 7.63
- Ratio IC50 (HeLa [6]): 1.4
- pIC50 (HeLa [7]): 7.48
- pIC50 (SK-OV-3 [1]): 7.28
- Ratio IC50 (SK-OV-3 [8]): 1.4

Compound: COc1ccc(N(C)c2nc(N)nc3[nH]c4ccccc4c23)cc1
- GI50 (SF-268): 37.7 nM
- GI50 (HOP-62): 40 nM
- GI50 (TK-10): 56.2 nM
- GI50 (CCRF-CEM): 41.1 nM
- GI50 (OVCAR-5): 51.2 nM
- GI50 (RPMI-8226): 41.1 nM
- GI50 (U-251): 37.3 nM
- GI50 (K562): < 10 nM
- inhibition (Bos taurus): 84%
- GI50 (NCI-H226): 133 nM
- pIC50 [3]: 5.85
- GI50 (OVCAR-4): 52.7 nM
- GI50 (SK-MEL-28): < 10 nM
- GI50 (SK-OV-3 [9]): 29.9 nM
- GI50 [10]: 11.5 nM
- GI50 (Malme-3M): 304 nM
- GI50 (NCI-H23): 31.8 nM
- Activity (MDA-MB-435 [11]): Active
- GI50 (HL-60(TB)): 32.2 nM
- GI50 (UACC-62): 27 nM
- GI50 (MDA-MB-435 [12]): < 10 nM
- GI50 (SN12C): 80.1 nM
- GI50 (PC-3): 44.3 nM
- GI50 (NCI-H322M): 64.2 nM
- pEC50 [4]: 6.98
- GI50 (SK-MEL-5): 32.3 nM
- GI50 (A549): 36.4 nM
- GI50 (COLO 205): 25.8 nM
- GI50 (A498): 15.8 nM
- pIC50 (MDA-MB-435 [5]): 7.83
- GI50 (MOLT-4): 47.7 nM
- GI50 (OVCAR-3): 12.9 nM
- GI50 (HCT-116): 29.8 nM
- GI50 (HT-29): 31 nM
- GI50 (SW-620): 19 nM
- GI50 [13]: 23.6 nM
- GI50 (SR): < 10 nM
- GI50 (MCF7): 16.4 nM
- GI50 (LOX IMVI): 68.4 nM
- pIC50 (HeLa [7]): 7.67
- GI50 (MDA-MB-468): 26.9 nM
- GI50 (OVCAR-8): 42.3 nM
- GI50 (RXF 393): 16.9 nM
- GI50 (SF-539): 24.2 nM
- GI50 (Hs-578T): 11.5 nM
- GI50 (DU-145): 31.4 nM
- GI50 (M14): 16.6 nM
- GI50 (SF-295): 26 nM
- GI50 (SNB-19): 50.9 nM
- GI50 (NCI-H522): < 10 nM
- GI50 (786-0): 49 nM
- GI50 (HCT-15): 26.1 nM
- GI50 [14]: 16.7 nM
- pIC50 (SK-OV-3 [1]): 7.56
- GI50 (SNB-75): 12.7 nM
- GI50 (BT-549): 94.5 nM
- GI50 (ACHN): 89.6 nM
- GI50 (SK-MEL-2): 19.7 nM
- GI50 (KM12): 13.2 nM
- GI50 (NCI-H460): 30 nM
- GI50 (UO-31): 53.7 nM
- GI50 (MDA-MB-231): 64.6 nM
- GI50 (HOP-92): 242 nM

Compound: COc1ccc(/C=C\c2cc(OC)c(OC)c(OC)c2)cc1O [COMBRETASTATIN A4]
- pEC50 [4]: 7.89
- pIC50 (HeLa [7]): 8.33
- pIC50 (SK-OV-3 [1]): 8.01

Compound: CCOc1ccc(N(C)c2nc(N)nc3[nH]c4ccccc4c23)cc1
- Ratio [2]: 6.5
- inhibition (Bos taurus): 82%
- pIC50 [3]: 5.77
- pEC50 [4]: 7.08
- pIC50 (MDA-MB-435 [5]): 7.84
- Ratio IC50 (HeLa [6]): 0.8
- pIC50 (HeLa [7]): 7.64
- pIC50 (SK-OV-3 [1]): 7.64
- Ratio IC50 (SK-OV-3 [8]): 1.3

Compound: COc1ccc(N(C)c2nc(C)nc3[nH]ccc23)cc1
- inhibition (Bos taurus): 70%
- pIC50 [3]: 5.59
